Hits are enriched below; roughly 3.1% of the tested compounds scored in any of these assays.
Apaf-1 inh = inhibitors of human Apaf-1 apoptosome, primary screen, biochemical, DEVD-Rh110 fluorescence, uHTS. Apoptotic protease-activating factor 1 (Homo sapiens), O14727. reconstituted apoptosome caspase-3 activity. inhibition, % at 20 µM. 0.71% of 330,000 active; active = inhibition of at least 40% at 20 µM;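 also: plate controls were DMSO wells for no effect and DEVD-CHO caspase inhibitor wells for full effect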
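Medium: Hepes buffer, pH 7.5 / System: biochemical Apaf-1 apoptosome reconstitution / Measured by: Rh110 fluorescence, excitation 480 nm, emission 540 nm / Times: compound with Apaf-1, dATP, procaspase-3 30 min, then 50 min reaction, room temperature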
pPAFAH FP inh = pPAFAH enzyme inhibitors, primary screen, biochemical, fluorescence polarization, human; inhibition, % at 3.39 µM; recombinant pPAFAH, FP-rhodamine probe fluorescence polarization; Platelet-activating factor acetylhydrolase (Homo sapiens), Q13093; 1.5% of 330,000 active;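 active = inhibition above the mean inhibition across the screen plus 3 SD, cut at about 25% in these data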;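 also: inhibitors block binding of the rhodamine activity-based probe so polarization drops; 0% = enzyme with DMSO and 100% = wells lacking pPAFAH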
PAFAH1B3 inh = PAFAH1B3 enzyme inhibitors, primary screen, biochemical, fluorescence polarization, human; Platelet-activating factor acetylhydrolase IB subunit alpha1 (Homo sapiens), Q15102; recombinant PAFAH1B3, FP-rhodamine probe; inhibition, % at 3.39 µM; 0.28% of 340,000 active;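 active = inhibition above the screen-wide average of all tested compounds plus 3 SD, cut at about 25% in these data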;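 also: 0% = enzyme with DMSO only and 100% = wells lacking PAFAH1B3 protein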
Target sequence (Q15102 whole entry, looked up): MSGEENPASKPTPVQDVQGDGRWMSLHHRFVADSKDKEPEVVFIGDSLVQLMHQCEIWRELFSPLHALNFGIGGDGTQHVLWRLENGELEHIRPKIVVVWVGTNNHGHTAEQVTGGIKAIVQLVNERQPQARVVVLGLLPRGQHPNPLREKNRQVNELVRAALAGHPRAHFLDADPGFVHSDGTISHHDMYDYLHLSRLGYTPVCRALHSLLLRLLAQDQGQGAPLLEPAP
PAFAH2 FP inh = PAFAH2 enzyme inhibitors, primary screen, biochemical, fluorescence polarization, human. recombinant PAFAH2, FP-rhodamine activity probe. inhibition, % at 3.39 µM. 0.99% of 340,000 active. AID 492956, 2010;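 active = inhibition above the mean over all tested compounds plus 3 SD, cut at about 30% in these data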;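 also: inhibitors block probe labeling of enzyme so polarization drops; 0% = enzyme with DMSO and 100% = wells lacking PAFAH2 protein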
PAFAH1B2 FP inh = PAFAH1B2 enzyme inhibitors, primary screen, biochemical, fluorescence polarization, human. recombinant PAFAH1B2, FP-rhodamine activity probe. inhibition, % at 3.39 µM. 1.2% of 340,000 active. AID 492953, 2010;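 active = inhibition above the mean of all tested compounds plus 3 SD, cut at about 24% in these data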;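 also: 0% = enzyme with DMSO and 100% = wells lacking PAFAH1B2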
Target sequence (P68402 whole entry, looked up): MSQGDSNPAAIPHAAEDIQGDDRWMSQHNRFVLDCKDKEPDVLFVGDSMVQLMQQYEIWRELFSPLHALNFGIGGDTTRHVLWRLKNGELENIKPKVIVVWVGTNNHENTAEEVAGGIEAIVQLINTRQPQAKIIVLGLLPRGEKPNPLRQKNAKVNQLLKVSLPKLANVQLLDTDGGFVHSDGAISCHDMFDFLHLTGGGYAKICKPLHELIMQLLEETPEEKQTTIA
PAFAH2 confirm = PAFAH2 enzyme inhibitors, confirmation, biochemical, fluorescence polarization, human. shares compounds with PAFAH2 FP inh. recombinant PAFAH2, FP-rhodamine activity probe. inhibition, % at 3.39 µM. 65% of 2,300 active;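 active = mean inhibition over three repeats above a set limit taken from the earlier primary screen, cut at about 30% in these data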;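 also: inhibitor blocks binding of rhodamine activity probe so polarization falls; 0% = enzyme with DMSO and 100% = wells lacking PAFAH2 protein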
An asterisk follows results filed as active; · = no result shown.

SMILES	Apaf-1 inh	pPAFAH FP inh	PAFAH1B3 inh	PAFAH2 FP inh	PAFAH1B2 FP inh	PAFAH2 confirm
O=C(Nc1nc(-c2ccccc2)cs1)NC1CCCCC1	18	0	4	30*	6	1
Nc1ccccc1-c1nc2ccccc2c(=O)o1	18	-6	13	30*	6	21
COC(C/C=C\C(=O)[C@@H](C)OCc1ccccc1)OC	-8	4	·	·	·	·
NC(=O)C1CCN(c2nc3ccccc3nc2NS(=O)(=O)c2ccc(Br)cc2)CC1	3	0	7	4	4	·
O=C(COC(=O)c1cccs1)NCc1ccco1	-4	11	6	45*	0	29
Cc1cccc(C)c1NC1=C(Cl)C(=O)OC1OC(=O)c1ccccc1 (stereo not drawn)	13	-1	4	31*	3	-22
COc1ccccc1CCNC(=O)c1ccc(NC(=O)CC2SC(N3CCCC3)=NC2=O)cc1 (stereo not drawn)	1	-3	4	4	5	·
Cc1ccc(C(=O)OCc2nnc(-c3ccc(Br)cc3)o2)cc1	6	10	8	72*	0	58*
N#CC1(NC(=O)CSc2nnc(Nc3ccccc3F)s2)CCCC1	5	4	3	0	-1	·
COc1ccc(/C=N/NC(=O)c2ccc(CSc3nc(C)cc(C)n3)cc2)cc1O	9	16	3	-13	1	·
CCN1/C(=C\C(=S)Nc2ccccc2)Sc2ccccc21	-3	0	7	9	2	·
O=C(Cc1cccs1)NCc1ccccc1	-8	-2	2	12	-2	·
C=CCn1c(C)cc(C(=O)COC(=O)c2ccc(N)c([N+](=O)[O-])c2)c1C	18	6	-1	81*	3	80*
Cn1c(=O)c2c(nc(Cl)n2CC(=O)NC2(C#N)CCCCC2)n(C)c1=O	9	-2	3	5	0	·
Cc1ccc(C(=O)O/N=C(\c2ccccc2)c2cccnc2)cc1	11	15	6	73*	3	80*
O=C(COC(=O)c1cccc(-n2cnnn2)c1)c1ccccc1	-6	7	2	2	-3	·
O=C(NNC(=O)c1c(O)c2ccccc2[nH]c1=O)c1ccccc1Br	3	5	10	10	9	·
CN(C)S(=O)(=O)n1cnc([C@@H]2[C@H]3C(=O)OC[C@@H]3C[C@@]23N=CN(Cc2ccccc2)C3=O)c1	-11	2	8	40*	7	34*
COc1ccc(C(=O)OCC(=O)Nc2ccc(Cl)cn2)cc1	-18	6	1	56*	3	54*
O=Cc1ccc(OC(=O)CCCCC(=O)Oc2ccc(C=O)cc2)cc1	4	-2	0	34*	4	2
Cn1c(=N)n(CC(=O)c2ccc(Br)s2)c2ccccc21	3	2	1	1	1	·
O=C(Cc1ccc(F)cc1)N/N=C/c1ccc(-c2ccc(Cl)c(C(=O)O)c2)o1	0	7	6	1	2	·
COc1cc(/C=C/C(=O)OCC(=O)NCc2ccco2)cc(OC)c1OC	-17	5	2	10	2	·
CC(=O)NC(Cc1ccccc1F)C(=O)NC1CCN(C(=O)NCc2ccccc2)CC1 (stereo not drawn)	0	-2	11	-14	4	·
CC1CCc2c(sc3nc(C(C)(C)C)nc(N4CCN(C(=O)CCl)CC4)c23)C1 (stereo not drawn)	29	7	5	4	1	·
SMILES	Apaf-1 inh	pPAFAH FP inh	PAFAH1B3 inh	PAFAH2 FP inh	PAFAH1B2 FP inh	PAFAH2 confirm
N#Cc1cccc(NC(=O)COC(=O)c2cccc(N3C(=O)c4ccccc4C3=O)c2)c1	-1	10	-13	67*	-13	79*
COc1ccc(NC(=S)Nc2ccc(OCc3ccccc3)cc2)c(OC)c1	9	6	5	-2	5	·
C=C(C)CCC(C)N1CCC(n2nccc2NC(=O)CCOc2ccccc2)CC1 (stereo not drawn)	-11	-5	-4	-1	4	·
Cc1cc(C)cc(NC(=O)CSc2nc3c(c(=O)[nH]2)CN(Cc2ccc(F)cc2)CC3)c1	15	6	4	31*	9	17
Cc1nc(C)c(-c2ccc(SCC(=O)Nc3cccc(Cl)c3C)nn2)s1	22	3	7	-3	-2	·
CC1CC(C)CN(CCCNC(=O)c2ccc3c(c2)ncn3C2CCCC2)C1 (stereo not drawn)	5	-1	-3	-5	-1	·
O=C(ON=C1CCSCC1)c1ccccc1	-7	8	5	78*	1	76*
CCOc1ccc(C(=O)COC(=O)Cn2cnc3c2c(=O)n(C)c(=O)n3C)cc1	-2	4	-5	6	0	·
O=C(Nc1ncc(Cc2cccc(C(F)(F)F)c2)s1)C1CCCO1 (stereo not drawn)	-2	10	-6	0	3	·
Cc1noc(C)c1COc1ccc(C(=O)OCC(=O)OC(C)(C)C)cc1	16	9	8	32*	1	29
CCN(CC)c1ccc2c(c1)oc(=O)c1c(Cl)cc(=O)oc12	0	8	14	36*	21	24
O=C1c2ccccc2[C@@H]2C[C@@H](O)[C@H](Nc3cccc(C(F)(F)F)c3)CCN12	6	23	11	40*	5	30*
CC1CCN(S(=O)(=O)c2ccc(C(=O)N3CCCC3C(=O)O)cc2)CC1 (stereo not drawn)	15	1	3	-4	9	·
Cc1cccc(C(C)C)c1NC(=O)COC(=O)CN1C(=O)C2CC=CCC2C1=O (stereo not drawn)	1	4	4	53*	2	37*
Cc1ccc(S(=O)(=O)N2CCOCC2)cc1NC(=O)COC(=O)/C=C/c1ccc(F)cc1	3	2	4	53*	0	47*
O=C(COC(=O)c1cc(Cl)ccc1[N+](=O)[O-])Nc1cccc2ccccc12	13	10	10	23	0	·
Cc1ccc(C(=O)c2ccccc2C(=O)OCC(=O)Nc2cccc([N+](=O)[O-])c2)cc1	5	11	-10	73*	-1	77*
O=c1[nH]cnc2c1ccn2C1OC(CO)C(O)C1O (stereo not drawn)	·	·	4	-1	3	·
O=C1CCN(Cc2ccccc2)C=C1c1ccc(C(F)(F)F)cc1	10	6	8	25	2	·
Cc1ccc(C(=O)OCc2nnc(-c3ccccc3)o2)cc1S(=O)(=O)N1CCOCC1	11	3	11	61*	5	47*
Cc1noc(C)c1COc1ccc(C(=O)NNC(=O)c2ccccc2O)cc1	11	-2	16	5	5	·
COc1ccc(/C=C/C(=O)OCC(=O)NCCCc2ccccc2)cc1OC	5	11	4	52*	1	40*
COc1ccc(C(=O)OCCc2sc[n+](CC(=O)c3ccccc3)c2C)cc1	27	4	1	-1	7	·
CN(C)c1cccc(C(=O)OCC(=O)NCc2ccco2)c1	-1	9	-6	57*	-1	44*
